“And” between values parts separate entries of the source, which are not always exact repeats. Identical values can stand only once.
Key:
[1] = 3 + 3 dose‐escalation: dose‐limiting toxicity; assay type: in vivo, human; settings: patients with advanced cancer
[2] = system: PAR levels (balance of PARP and PARG activity) in peripheral blood mononuclear cells; test: Radiation‐enhanced‐PAR pharmacodynamic assay; assay type: in vivo, human; settings: Day 8 vs before treatment, lowest dose‐level (25 mg olaparib BID), ex vivo 8 Gy
Method in brief: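 Venous blood (16 mL, mononuclear cell preparation citrate tubes) was drawn pre-dose Day 0 and Day 8 of cycle 1; olaparib BID from Day 0, carboplatin AUC 3 mg*min/mL IV Day 1 at this level. Three independent samples of 2 × 10⁶ PBMCs were irradiated ex vivo with 8 Gy on ice, then held 1 h on ice. PAR was quantified by HT-PARP in vivo pharmacodynamics Assay II (NCI protocol). Reduction = ([Day 0 − Day 8]/Day 0) × 100%.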

[3] = Olaparib pharmacokinetics in human plasma; assay type: in vivo; settings: Cycle 1 day 0, dose‐level 3 (MTD), olaparib 75 mg tablets, N=6, plasma
[4] = tablet 300 mg vs capsule 400 mg; cited from earlier work
Carboplatin = assay type: in vivo, human; settings: Cycle 1 day 1, plasma ultrafiltrate, target AUC 4, N=21 (dose‐level 1‐4)
Method in brief: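 Platinum from carboplatin measured in plasma and plasma ultrafiltrate by ICPMS with iridium internal standard. Carboplatin was given as a 30-min IV infusion on Day 1, dosed by Calvert formula (Cockcroft-Gault GFR), alongside oral olaparib BID from Day 0. Blood (4 mL) was sampled 0.25, 0.5, 1, 2, 4, 6, 8, 10, 24 and 48 h post-infusion. AUC0-48 calculated.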

[5] = once per 21‐day cycle with olaparib capsules 400 mg BID Day 1 to 7; cited from earlier work

Row | SMILES | Maximum tolerable dose (MTD), olaparib part ([1]; olaparib tablets continuously with carboplatin AUC 4 mg*min/mL d1/d22, two cycles) [mg BID] | Relative reduction in PAR levels in PBMCs [2] | Olaparib AUC0-12 (mean) [3] [ng·h/mL] | AUC of the tablet formulation (300 mg) higher than the capsule formulation (400 mg) [4] [%] | Maximum tolerable dose (MTD), carboplatin part (target AUC) ([1]; carboplatin d1/d22 with olaparib tablets 75 mg BID, two cycles) [mg·min/mL] | Carboplatin AUC0-48 (mean) (Carboplatin) | MTD, carboplatin part (target AUC) [5] [mg·min/mL]
1 | O=C(c1cc(Cc2n[nH]c(=O)c3ccccc23)ccc1F)N1CCN(C(=O)C2CC2)CC1 [olaparib] | 75 | 97.5% ± 0.1% | 15500 | 13 |  |  | 
2 | N.N.O=C([O-])C1(C(=O)[O-])CCC1.[Pt+2] [carboplatin] |  |  |  |  | 4 | 5.10 mg·min/mL and 5.1 mg·min/mL and 5 mg·min/mL | 5

— article PMC8248128 (International Journal of Cancer, 2021)
